# Most compounds without a hit are left out; they make up all but 7.2% or so of the library.
# Ecoli tolC: growth inhibitors of E. coli tolC mutant, primary screen, strain BW25113 ΔtolC::kan, 384-well; AID 573, 2007; OD615; growth inhibition, % at 10 µM (by protocol); 65,000 tested, 2.2% active;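 active = growth inhibition at or above a cutoff equal to the mean over every tested compound plus 3 SD, cut at about 60% in these data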;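 also: growth measured after 20 h incubation at 37 °C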
#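 Test system: tolC-deleted E. coli BW25113; medium: LB with kanamycin 50 µg/mL; compound: single-point testing at 10 µM; incubation: 20 h compound exposure of bacteria at 37 °C; signal: OD at 615 nm; evaluation: growth inhibition in percent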
# PostGolgi ctrl: growth inhibition of yeast control strain, primary screen, counter-screen for post-Golgi transport modulator project; efflux-deficient yeast background strain, growth absorbance A615, 16 h; inhibition, % at 10 µM; 98,000 tested, 5% active
# PostGolgi yeast: phenotypic screen on post-Golgi transport, primary screen | inhibition, % at 10 µM | 98,000 tested, 0.9% active | post-Golgi transport phenotypic cell assay;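 also: yeast cells grown in 1536-well plates; yeast grown about 18 h at 30C before absorbance read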
# E coli WT exp: growth inhibitors of wild-type E. coli, primary screen, strain BW25113, expanded library, OD600 | AID 710, 2007 | 98,000 tested, 0.15% active | growth inhibition, % at 100 µM | OD600 absorbance;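 active = growth inhibition above about 50% at one test dose, limit read from the data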;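 also: growth measured after 20 h incubation at 37 °C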
# PLAP activator: PLAP enzyme activators, biochemical, luminescence, HTS; purified PLAP enzyme, luminescent substrate read-out; active compounds read high; 96,000 tested, 1.2% active; activation fold at 20 µM; AID 696, 2007; Alkaline phosphatase, placental type (Homo sapiens), P05187; in the data active = activation fold above about 2
# Target sequence (P05187 whole entry, looked up): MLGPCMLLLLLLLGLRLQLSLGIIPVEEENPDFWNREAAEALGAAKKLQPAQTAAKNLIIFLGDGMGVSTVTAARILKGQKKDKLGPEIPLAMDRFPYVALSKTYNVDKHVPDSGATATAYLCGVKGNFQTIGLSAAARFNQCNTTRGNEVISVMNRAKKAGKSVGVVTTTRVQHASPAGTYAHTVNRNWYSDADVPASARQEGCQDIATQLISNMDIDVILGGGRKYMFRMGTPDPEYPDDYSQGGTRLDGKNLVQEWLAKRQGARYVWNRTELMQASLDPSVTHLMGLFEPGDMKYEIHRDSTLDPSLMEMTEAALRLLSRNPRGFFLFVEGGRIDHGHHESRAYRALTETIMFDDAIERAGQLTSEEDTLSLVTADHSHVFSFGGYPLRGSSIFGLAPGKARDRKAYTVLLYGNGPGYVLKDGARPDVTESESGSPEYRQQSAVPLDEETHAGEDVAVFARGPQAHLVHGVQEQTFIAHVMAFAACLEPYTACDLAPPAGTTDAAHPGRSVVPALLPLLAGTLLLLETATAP
# An asterisk follows results filed as active; · = no result shown. Rule as the data show it, unless noted: active = inhibition above about 30%; inactive = the rest.
SMILES,Ecoli tolC,PostGolgi ctrl,PostGolgi yeast,E coli WT exp,PLAP activator
c1ccc(-c2ccc(C3=Nn4c(Cn5nnc6ccccc65)nnc4SC3)cc2)cc1,·,36*,4,-11,0.9
COc1cccc(C2CC(c3cccs3)=NN2C(=O)CSC2=NN3CCCC(=O)N=C3S2)c1OC (stereo not drawn),·,20,1,-9,1.6
CC(C)(C)c1ccc(CSc2nnc(-c3ccccn3)n2Cc2ccco2)cc1,·,28,2,-23,1.7
CC(c1nnnn1C1CCCCC1)N(Cc1ccccc1)Cc1cccnc1 (stereo not drawn),49,13,-6,-22,·
Cc1ccc(OCc2nc(-c3ccccn3)no2)c(Br)c1,21,34*,-5,14,1.6
CCOc1ccc2nc(NC(=O)CS(=O)(=O)c3ccccc3)sc2c1,9,51*,-4,7,1
O=C(CC(=O)c1ccccc1O)c1ccc(F)cc1,·,58*,8,8,0.7
CCCOC(=O)/C(C(N)=NCc1ccccc1)=C(\O)OCCC,62*,8,-1,13,0.8
Cc1ccccc1NC(NC(=O)c1cccs1)C(Cl)(Cl)Cl (stereo not drawn),·,7,4,-3,0.8
CN1CCN(CCCN2c3ccccc3Sc3ccc(C(F)(F)F)cc32)CC1,5,·,·,·,·
Cc1nnc(NC(=O)c2ccc3ccccc3c2)o1,31,11,-4,50*,1.1
C=C(Cl)COc1ccc2c(CCCC)cc(=O)oc2c1,·,31*,-1,4,0.6
COc1ccccc1-c1c(C)c(C)nc(N)c1C#N,3,5,1,-6,0.9
N#Cc1nc(-c2ccccc2F)oc1NCc1cccc2c1OCO2,35,34*,-3,-5,0.9
COc1ccc(/C=C\C(=O)CC(O)(c2ccccc2)C(F)(F)F)cc1 (stereo not drawn),·,38*,-4,7,0.7
Cc1c(NC(=O)c2ccc(Br)o2)cccc1C(=O)O,·,-3,1,2,0.9
CCCc1cc(N2CCCC2)n2nc(C)c(-c3ccccc3)c2n1,33,-1,1,-10,0.9
c1coc(CN(Cc2cccs2)Cc2nnnn2C2CCCCC2)c1,95*,25,-4,2,·
CCOC(=O)c1ccccc1NC(=O)c1nc2nccc(C)n2n1,·,40*,3,0,0.9
CC1Cc2ccccc2N1Cc1nc2scc(-c3cccs3)c2c(=O)[nH]1 (stereo not drawn),20,27,-8,-12,1
CSc1nc(N)nc(SCC(=O)c2ccccc2)c1C#N,17,0,-21,-6,1
COc1ccc(-c2nc(SCC(=O)Nc3cc(C)on3)n[nH]2)cc1,·,4,3,3,2.1*
CCCCOc1ccc(S(=O)(=O)Nc2cccnc2)cc1,13,14,32*,-13,1.1
C=C(C)COc1ccc(-c2[nH]ncc2Oc2ccccc2OC)c(O)c1,100*,10,12,17,2*
CCOC(=O)Cc1nnc2c(Nc3ccccc3F)nc3nonc3n12,79*,34*,-1,8,1
SMILES,Ecoli tolC,PostGolgi ctrl,PostGolgi yeast,E coli WT exp,PLAP activator
CC(C)C(c1nnnn1C1CCCCC1)N1CCc2ccccc21 (stereo not drawn),·,18,-3,-1,1
COc1ccc(OC)c(Nc2cc(C)nc3nc(C)nn23)c1,-16,0,-4,-4,2*
CCOc1ccccc1C(=O)Nc1ccc2nc(N3CCN(c4ncccn4)CC3)cc(C)c2c1,17,·,·,·,·
CCOC(=O)N1CCN(c2ncnc3c2[nH]c2ccc(F)cc23)CC1,·,7,-2,-5,0.9
CCCN1C2=NCCCN2c2ccccc21,·,38*,6,-2,1
O=[N+]([O-])/C=C/c1cn(Cc2ccccc2)c2ccccc12,·,43*,-1,-13,1
CCOC(=O)c1c(C)[nH]c(C(=O)COC(=O)CCC2CCCC2)c1C,·,1,-8,-6,0.9
CC1CC(C)CN(Cc2nc(N)nc(Nc3ccc4ccccc4c3)n2)C1 (stereo not drawn),22,0,-1,14,1.3
O=C(O)CSc1ccc2ccccc2n1,-36,7,5,-4,1
CCOC(=O)Cc1csc(NC(=O)c2cccs2)n1,11,-4,-1,-1,1.1
Cc1ccc(C)n1N1C(=O)/C(=C\c2ccc(Cl)cc2)SC1=S,·,39*,40*,-14,1.1
COc1ccc(C2=NC(C(F)(F)F)(C(F)(F)F)c3c(n(C)c(=O)n(C)c3=O)N2)cc1,·,9,92*,0,1.3
CCCCN(CCCNC(=O)CN1C(=O)COc2ccccc21)c1ccccc1,61*,19,-7,1,1.1
COc1ccccc1-c1nnc2sc(COc3ccc(Cl)cc3)nn12,69*,35*,11,-10,1.3
CCCCOC(=O)CSc1nnc(-c2cc(OC)c(OC)c(OC)c2)o1,17,32*,-2,4,1.1
Cc1oc2cc3c(C(=O)OCCN(C)C)c(C)oc3cc2c1C(=O)OCCN(C)C,-10,·,·,·,·
O=C(NN1C(=O)c2ccc3c4c(ccc(c24)C1=O)CC3)c1ccc(Br)cc1,·,3,5,-6,1.1
Cc1cc(NC(=O)c2cc(C(C)C)on2)nn1Cc1ccc(Cl)cc1,·,21,-11,-13,1.2
N#CCCn1nc(-c2ccccc2)cc1Nc1ccccc1NC(=O)c1cccs1,46,-4,1,-25,1.6
COc1ccc(Nc2nc(-c3cccs3)cs2)c(OC)c1,·,2,-6,-11,1.1
Cc1cc(C(=O)Nc2nc3c(s2)CCCC3)no1,1,19,4,1,1.1
Cc1cc2cc(C)c3nnc(SCC(=O)N4CCCc5ccccc54)n3c2cc1C,·,30*,-5,0,1.5
CCN1CCN(c2nc3sc4c(c3c3ncnn23)CC(C)CC4)CC1 (stereo not drawn),20,5,0,16,1.5
O=C(COC(=O)Cc1ccsc1)NC1CCCCCC1,-8,18,-5,10,1
Cc1ccc(C23CC4CC(CC(NC(=O)NC(C)(C)CO)(C4)C2)C3)cc1,·,38*,-2,-5,2.3*
Cn1c(=O)c2[nH]c(CNCc3ccccc3Cl)nc2n(C)c1=O,2,-6,-3,0,2.9*
CCCCNS(=O)(=O)c1ccc(NS(=O)(=O)c2c(C)cc(C)cc2C)cc1,·,6,-14,-8,1.7
O=C(NCc1ccccc1)N(Cc1nc2ccccc2c(=O)[nH]1)C1CCCC1,1,6,4,-1,1.3
Cc1cc(-c2nc3c4c5c(sc4[nH]c(=O)n3n2)CCC5)c(C)o1,29,31*,0,1,1.6

# High-throughput results: PubChem BioAssay, several laboratories
